In ChEMBL document CHEMBL1155297, “Synthesis, antimicrobial and antioxidant activities of substituted pyrazoles, isoxazoles, pyrimidine and thioxopyrimidine derivatives” (2009):

Key:
Format in all cases: functional
[1] = test system: Radical scavenging activity; assay: Antioxidant activity assessed as DPPH free radical scavenging activity at 100 uM after 20 mins
Outline: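 DPPH scavenging: compound solutions were added to DPPH in dioxane/ethanol and kept at ambient temperature for 20 min. Absorbance was read at 517 nm. The test–control difference was expressed as percent DPPH radical scavenging.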

Klebsiella pneumoniae [2] = assay: Antibacterial activity against Klebsiella pneumoniae NCIM 2957 at 200 ug/disk after 24 hrs by agar disk diffusion method; conditions: NCIM 2957, 24 h, read-out: IZ
Outline: (§1)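 Agar disc diffusion on nutrient agar plates pre-inoculated with each bacterium. Sterile 6 mm filter-paper discs were moistened with compound in DMSO at the stated per-disc amount. Plates were incubated at 37 °C, and the growth-inhibition zone diameter was read after 24 h. Each determination was run in triplicate, and the mean of three independent readings is reported.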

[3] = Antioxidant activity assessed as nitric oxide production at 100 uM after 120 mins by Griess reagent method
Outline: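 Nitric oxide assay with Griess read-out. At intervals, 0.5 ml of incubation solution was mixed with 0.5 ml Griess reagent (1% sulfanilamide, 0.1% N-naphthylethylenediamine dihydrochloride, 2% o-phosphoric acid in water). The control received an equal amount of solvent and was handled identically.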

Proteus vulgaris [4] = assay: Antibacterial activity against Proteus vulgaris NCIM 2027 at 100 ug/disk after 24 hrs by agar disk diffusion method; conditions: NCIM 2027, 24 h, read-out: IZ; outline: as §1
Curvularia lunata [5] = assay: Antifungal activity against Curvularia lunata NCIM 716 at 100 ug/disk after 48 hrs by agar disk diffusion method; conditions: NCIM 716, 48 h, read-out: IZ
Outline: (§2)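 Fungal disc diffusion on nutrient agar plates pre-inoculated with each fungus. 6 mm sterile paper discs carried the compound in DMSO at the stated amount per disc. Plates were held at 37 °C, and inhibition-zone diameter was measured after 48 h. Values are the mean of three independent triplicate readings.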

Bacillus subtilis [6] = assay: Antibacterial activity against Bacillus subtilis NCIM 2063 at 200 ug/disk after 24 hrs by agar disk diffusion method; conditions: NCIM 2063, 24 h, read-out: IZ; outline: as §1
Bacillus subtilis [7] = assay: Antibacterial activity against Bacillus subtilis NCIM 2063 at 100 ug/disk after 24 hrs by agar disk diffusion method; conditions: NCIM 2063, 24 h, read-out: IZ; outline: as §1
Staphylococcus aureus [8] = assay: Antibacterial activity against Staphylococcus aureus NCIM 5021 at 100 ug/disk after 24 hrs by agar disk diffusion method; conditions: NCIM 5021, 24 h, read-out: IZ; outline: as §1
Fusarium solani [9] = assay: Antifungal activity against Fusarium solani NCIM 1330 at 100 ug/disk after 48 hrs by agar disk diffusion method; conditions: NCIM 1330, 48 h, read-out: IZ; outline: as §2
Curvularia lunata [10] = assay: Antifungal activity against Curvularia lunata NCIM 716 at 200 ug/disk after 48 hrs by agar disk diffusion method; conditions: NCIM 716, 48 h, read-out: IZ; outline: as §2
Aspergillus niger [11] = assay: Antifungal activity against Aspergillus niger NCIM 596 at 100 ug/disk after 48 hrs by agar disk diffusion method; conditions: NCIM 596, 48 h, read-out: IZ; outline: as §2
Fusarium solani [12] = assay: Antifungal activity against Fusarium solani NCIM 1330 at 200 ug/disk after 48 hrs by agar disk diffusion method; conditions: NCIM 1330, 48 h, read-out: IZ; outline: as §2
Staphylococcus aureus [13] = assay: Antibacterial activity against Staphylococcus aureus NCIM 5021 at 200 ug/disk after 24 hrs by agar disk diffusion method; conditions: NCIM 5021, 24 h, read-out: IZ; outline: as §1
Aspergillus niger [14] = assay: Antifungal activity against Aspergillus niger NCIM 596 at 200 ug/disk after 48 hrs by agar disk diffusion method; conditions: NCIM 596, 48 h, read-out: IZ; outline: as §2
Klebsiella pneumoniae [15] = assay: Antibacterial activity against Klebsiella pneumoniae NCIM 2957 at 100 ug/disk after 24 hrs by agar disk diffusion method; conditions: NCIM 2957, 24 h, read-out: IZ; outline: as §1
Proteus vulgaris [16] = assay: Antibacterial activity against Proteus vulgaris NCIM 2027 at 200 ug/disk after 24 hrs by agar disk diffusion method; conditions: NCIM 2027, 24 h, read-out: IZ; outline: as §1

Structure (SMILES)	inhibition [1]	zone of inhibition at 200 µg/disc (Klebsiella pneumoniae [2])	inhibition [3]	zone of inhibition at 100 µg/disc (Proteus vulgaris [4])	zone of inhibition at 100 µg/disc (Curvularia lunata [5])	zone of inhibition at 200 µg/disc (Bacillus subtilis [6])	zone of inhibition at 100 µg/disc (Bacillus subtilis [7])	zone of inhibition at 100 µg/disc (Staphylococcus aureus [8])	zone of inhibition at 100 µg/disc (Fusarium solani [9])	zone of inhibition at 200 µg/disc (Curvularia lunata [10])	zone of inhibition at 100 µg/disc (Aspergillus niger [11])	zone of inhibition at 200 µg/disc (Fusarium solani [12])	zone of inhibition at 200 µg/disc (Staphylococcus aureus [13])	zone of inhibition at 200 µg/disc (Aspergillus niger [14])	zone of inhibition at 100 µg/disc (Klebsiella pneumoniae [15])	zone of inhibition at 200 µg/disc (Proteus vulgaris [16])
Cc1ccc(C(=O)CC(C(=O)c2ccc(C)cc2)C2C(N)=NN=C2N)cc1 (stereo unspecified)	66.5%	27 mm	68.2%	24 mm	31 mm	29 mm	27 mm	25 mm	32 mm	33 mm	30 mm	35 mm	28 mm	31 mm	25 mm	26 mm
NC1=NC(=O)N=C(N)C1C(CC(=O)c1ccc(Cl)cc1)C(=O)c1ccc(Cl)cc1 (stereo unspecified)	41%	13 mm	39.4%	10 mm	14 mm	14 mm	12 mm	13 mm	17 mm	18 mm	16 mm	19 mm	15 mm	20 mm	11 mm	12 mm
NC1=NC(=S)N=C(N)C1C(CC(=O)c1ccccc1)C(=O)c1ccccc1 (stereo unspecified)	37.8%	21 mm	35.7%	17 mm	19 mm	24 mm	23 mm	22 mm	16 mm	22 mm	14 mm	20 mm	24 mm	19 mm	19 mm	19 mm
Cc1ccc(C(=O)CC(C(=O)c2ccc(C)cc2)C2C(=N)ON=C2N)cc1 (stereo unspecified)	58.1%	24 mm	54.3%	21 mm	31 mm	28 mm	26 mm	22 mm	32 mm	33 mm	24 mm	34 mm	25 mm	27 mm	22 mm	23 mm
CN1C(=N)C(C(CS(=O)(=O)c2ccccc2)S(=O)(=O)c2ccccc2)C(=N)N(C)C1=O (stereo unspecified)	27.7%	12 mm	26.9%	10 mm	16 mm	16 mm	14 mm	13 mm	13 mm	20 mm	14 mm	16 mm	15 mm	16 mm	9 mm	12 mm
NC1=NC(=S)N=C(N)C1C(CS(=O)(=O)c1ccc(Cl)cc1)S(=O)(=O)c1ccc(Cl)cc1 (stereo unspecified)	47.9%	22 mm	48.5%	21 mm	25 mm	25 mm	23 mm	25 mm	22 mm	28 mm	20 mm	25 mm	27 mm	23 mm	20 mm	23 mm
